Source: BindingDB's records for doi:10.1016/j.bmcl.2005.03.058 (Wyeth Research, 2005)

Legend:
[1] = molecular target: UDP-N-acetylglucosamine 1-carboxyvinyltransferase (Escherichia coli (strain K12), UniProt P0A749); assay: Inhibitory concentration against MurA enzyme in Escherichia coli
Summary of the method: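 Enzyme preincubated with inhibitor 10 min at 37 °C before substrates were added. Reaction ran 30 min at 37 °C and was stopped with malachite green reagent (0.03% malachite green, 1.4% ammonium molybdate, 1.3 N HCl) for phosphate read-out.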

[2] = molecular target: T1, UDP-N-acetylenolpyruvoylglucosamine reductase (Escherichia coli (strain K12), UniProt P08373); assay: Inhibitory concentration against MurB enzyme in Escherichia coli
T1 sequence (P08373 whole entry): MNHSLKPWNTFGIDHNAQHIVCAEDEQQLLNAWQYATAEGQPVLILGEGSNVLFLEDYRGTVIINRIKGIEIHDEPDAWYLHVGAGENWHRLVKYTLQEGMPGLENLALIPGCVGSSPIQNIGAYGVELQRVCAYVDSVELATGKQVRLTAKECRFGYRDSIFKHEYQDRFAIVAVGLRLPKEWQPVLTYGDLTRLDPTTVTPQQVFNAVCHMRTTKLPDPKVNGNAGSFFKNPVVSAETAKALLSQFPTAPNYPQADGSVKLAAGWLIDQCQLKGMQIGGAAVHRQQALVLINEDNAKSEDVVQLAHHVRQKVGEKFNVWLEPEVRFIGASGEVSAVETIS
Summary of the method: (§1)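 Enzyme (20 nM) preincubated 20 min with inhibitor, then substrates added to final 50 µM EP-UNAG and 100 µM NADPH. Activity followed spectrophotometrically. At least six inhibitor concentrations between 1.5 and 50 µM per compound. IC50 from sigmoid Hill curve fit (0–100).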

[3] = molecular target: T2, UDP-N-acetylenolpyruvoylglucosamine reductase (Staphylococcus aureus, UniProt P61431); assay: Inhibitory concentration against MurB enzyme in Staphylococcus aureus; summary of the method: as §1
T2 sequence (P61431 whole entry): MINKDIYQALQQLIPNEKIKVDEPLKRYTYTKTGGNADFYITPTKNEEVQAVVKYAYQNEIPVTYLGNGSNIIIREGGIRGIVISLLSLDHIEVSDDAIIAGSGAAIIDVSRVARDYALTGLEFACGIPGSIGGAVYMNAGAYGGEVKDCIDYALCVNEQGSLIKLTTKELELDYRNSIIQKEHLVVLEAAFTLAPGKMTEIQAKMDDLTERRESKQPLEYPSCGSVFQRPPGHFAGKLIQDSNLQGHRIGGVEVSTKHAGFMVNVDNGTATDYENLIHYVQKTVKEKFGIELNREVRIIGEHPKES

Chain of UDP-N-acetylglucosamine 1-carboxyvinyltransferase (P0A749 whole entry): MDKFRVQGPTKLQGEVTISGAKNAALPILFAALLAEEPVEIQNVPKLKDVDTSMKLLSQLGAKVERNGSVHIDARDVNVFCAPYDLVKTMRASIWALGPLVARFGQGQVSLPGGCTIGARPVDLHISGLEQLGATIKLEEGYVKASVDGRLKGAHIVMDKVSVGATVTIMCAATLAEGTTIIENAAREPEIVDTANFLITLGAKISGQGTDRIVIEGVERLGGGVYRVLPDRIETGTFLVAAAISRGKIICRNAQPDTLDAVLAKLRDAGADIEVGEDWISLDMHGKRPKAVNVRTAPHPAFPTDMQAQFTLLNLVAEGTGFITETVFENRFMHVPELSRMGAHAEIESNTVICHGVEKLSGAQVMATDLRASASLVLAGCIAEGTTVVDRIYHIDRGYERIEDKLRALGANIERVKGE

| Compound | IC50 [1] [µM] | IC50 [2] [µM] | IC50 [3] [µM] |
| --- | --- | --- | --- |
| COc1cccc(Cc2c(O)n(-c3ccc(Cl)cc3)n(-c3ccc(Cl)cc3)c2=O)c1 [1,2-Bis-(4-chloro-phenyl)-4-(3-methoxy-benzyl)-pyrazolidine-3,5-dione] | > 50 | 50 |  |
| CCN(CCc1c(O)n(-c2ccc(Cl)cc2)n(-c2ccc(Cl)cc2)c1=O)Cc1ccccc1 [4-[2-(Benzyl-ethyl-amino)-ethyl]-1,2-bis-(4-chloro-phenyl)-pyrazolidine-3,5-dione] | > 50 | > 50 | > 50 |
| CCN(CC)CCc1c(O)n(-c2ccc(Cl)cc2)n(-c2ccc(Cl)cc2)c1=O [1,2-Bis-(4-chloro-phenyl)-4-(2-diethylamino-ethyl)-pyrazolidine-3,5-dione] | > 50 | > 50 |  |

The remaining lines, values ahead:

| IC50 [1] [µM] | IC50 [2] [µM] | IC50 [3] [µM] | Compound |
| --- | --- | --- | --- |
| > 50 | > 50 |  | O=c1c(Cc2ccccc2)c(O)n(-c2ccc(Cl)cc2)n1-c1ccc(Cl)cc1 [4-Benzyl-1,2-bis-(4-chloro-phenyl)-pyrazolidine-3,5-dione] |
| > 50 | 50 |  | CCC(CC)Cc1c(O)n(-c2ccc(Cl)cc2)n(-c2ccc(Cl)cc2)c1=O [1,2-Bis-(4-chloro-phenyl)-4-(2-ethyl-butyl)-pyrazolidine-3,5-dione] |
| > 50 | > 50 | > 50 | O=c1c(Cc2ccccc2Cl)c(O)n(-c2ccc(Cl)cc2)n1-c1ccc(Cl)cc1 [4-(2-Chloro-benzyl)-1,2-bis-(4-chloro-phenyl)-pyrazolidine-3,5-dione] |
